# Laboratory results reported in ChEMBL document CHEMBL1136969, “Synthesis of novel 2-alkoxy-3-amino-3-arylpropan-1-ols and 5-alkoxy-4-aryl-1,3-oxazinanes with antimalarial activity” (J Med Chem, 2009).
# pIC50: −log10 of the molar value.
# Columns and labels:
# Plasmodium falciparum = assay: Antiplasmodial activity after 48 hrs against chloroquine-sensitive Plasmodium falciparum D10 infected human erythrocytes by LDH reporter assay; assay type: functional, organism-based; conditions: D10, 48 h
# Procedure, shortened: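 Asexual erythrocytic P. falciparum D10 (CQ-sensitive) kept in continuous culture (modified Trager–Jensen); growth read by parasite lactate dehydrogenase assay (modified Makler). Samples from 2 mg/mL stocks in 10% DMSO, sonicated, suspensions allowed; tested from 100 µg/mL in 2-fold serial dilutions in complete medium, 10 concentrations down to 0.2 µg/mL. Chloroquine reference from 100 ng/mL. Duplicate, one occasion; IC50 from full dose-response.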
# [1] = Selectivity index, ratio of IC50 for CHO cells to IC50 for chloroquine-sensitive Plasmodium falciparum D10; assay type: toxicity, cell-based; conditions: hamster, read-out: Ratio IC50
# CHO [2] = assay: Cytotoxicity against CHO cells by MTT assay; assay type: cell-based; conditions: Cricetulus griseus
# Procedure, shortened: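 MTT colorimetric growth/survival assay. Samples from 2 mg/mL stocks in 10% methanol or 10% DMSO, suspensions allowed, stored at -20 °C; 10-fold serial dilutions in complete medium, six concentrations. Emetine reference from 100 µg/mL down to 0.001 µg/mL. Triplicate, one occasion; IC50 by nonlinear dose-response curve fitting.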
# CHO [3] = assay: Cytotoxicity against CHO cells at 100 ug/mL by MTT assay; assay type: cell-based, Cricetulus griseus; conditions: chinese hamster
SMILES,pIC50 (Plasmodium falciparum),IC90 (Plasmodium falciparum) [µM],selectivity ratio [1],pIC50 (CHO [2]),Activity (CHO [3])
CCCN[C@@H](c1ccccc1)[C@H](CO)Oc1ccccc1,4.07,–,–,–,–
CCCN1COC[C@@H](Oc2ccccc2)[C@H]1c1ccc(OC)cc1,4.06,–,–,–,–
CC(C)N[C@@H](c1ccccc1)[C@H](CO)OCc1ccccc1 (relative stereo),4.34,165,–,–,–
CC(C)N1COC[C@@H](OCc2ccccc2)[C@H]1c1ccccc1 (relative stereo),4.18,–,–,–,–
Cc1ccc([C@@H]2[C@H](OCc3ccccc3)COCN2CC(C)C)cc1 (relative stereo),4.52,–,–,–,–
COc1cccc([C@@H](NC2CCCCC2)[C@H](CO)OC)c1 (relative stereo),3.76,–,–,–,–
CCCN1COC[C@@H](Oc2ccccc2)[C@H]1c1ccccc1 (relative stereo),4.07,–,–,–,–
CO[C@@H]1COCN(C(C)(C)C)[C@@H]1c1ccc(C)cc1 (relative stereo),3.92,–,–,–,–
COc1cccc([C@@H]2[C@H](OC)COCN2C2CCCCC2)c1 (relative stereo),4.37,–,–,–,–
Cc1ccc([C@@H]([C@H](CO)OCc2ccccc2)N(C)CC(C)C)cc1 (relative stereo),4.09,–,–,–,–
CCCN1COC[C@@H](Oc2ccccc2)[C@H]1c1ccc(C)cc1 (relative stereo),3.89,–,–,–,–
CCN(CC)CCCC(C)Nc1ccnc2cc(Cl)ccc12 (centres undefined) [CHLOROQUINE],–,0.067,–,–,–
CC[C@H]1CN2CCc3cc(OC)c(OC)cc3[C@@H]2C[C@@H]1C[C@H]1NCCc2cc(OC)c(OC)cc21 [EMETINE],–,–,–,6.97,–

# More lines, in order of rising pIC50 (Plasmodium falciparum), values ahead:
pIC50 (Plasmodium falciparum),IC90 (Plasmodium falciparum) [µM],SMILES,selectivity ratio [1],pIC50 (CHO [2]),Activity (CHO [3])
4.60,102,CCCN[C@@H](c1cccc(OC)c1)[C@H](CO)Oc1ccccc1,–,–,–
4.60,223,OC[C@H](Oc1ccccc1)[C@@H](NCc1ccccc1)c1ccccc1F (relative stereo),–,–,–
4.71,138,Clc1ccc([C@@H]2[C@H](OCc3ccccc3)COCN2c2ccccc2)cc1 (relative stereo),–,–,–
4.77,118,Fc1ccccc1[C@@H]1[C@H](Oc2ccccc2)COCN1Cc1ccccc1 (relative stereo),–,–,Non-toxic
4.78,47.8,CCCN[C@@H](c1ccc(OC)cc1)[C@H](CO)Oc1ccccc1,8.8,3.84,–
4.82,70.8,Cc1ccc([C@H](NCC(C)C)[C@H](CO)OCc2ccccc2)cc1 (relative stereo),9.4,3.84,–
4.85,38.6,Brc1ccccc1[C@@H]1[C@H](OCc2ccccc2)COCN1Cc1ccccc1 (relative stereo),–,–,Non-toxic
4.86,252,CCCN[C@@H](c1ccc(C)cc1)[C@H](CO)Oc1ccccc1,23.8,3.49,–
4.98,43.1,OC[C@H](OCc1ccccc1)[C@@H](NCc1ccccc1)c1ccccc1Br (relative stereo),–,–,Non-toxic
5.20,12.5,OC[C@H](OCc1ccccc1)[C@H](Nc1ccccc1)c1ccc(Cl)cc1 (relative stereo),–,–,Non-toxic
